Results on 14 compounds are retold here after PubChem BioAssay.

Active and inactive are the calls of the source.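 How the source made its calls, unless noted: active means NADPH fluorescence slope more negative than the mean of all samples by about 3 SD, 99.7% confidence; inactive means the rest.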

Assay [1] in a line: inhibitors of TNFa-induced NFkB p65 translocation, primary screen, imaging, HUVEC, MLSMR starter and 10KST1 sets (AID 438;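 active means inhibition above 20% together with a positive visual image hit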;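 further: compound added about 3h40 before a 20 min TNFalpha stimulation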;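 on inhibition: signal is the nuclear over cytoplasmic p65 intensity ratio per well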). To be noted: HUVEC TNFa-induced p65 nuclear translocation; cell count: measured here: nuclei count (cytotoxicity indicator), at 2.08 µM; inhibition: at 2 µM, stronger effect = higher value, 0% TNFa-plus-vehicle, 100% no-TNFa wells.
Assay [2] can be described thus: inhibitors of mutant huntingtin aggregation, primary screen, imaging, exon1htt(103Q)mCFP cells, high-content imaging (AID 483;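 active means visual image review flags a hit and inhibition of aggregation exceeds 20%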;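 further: compound exposure lasted 3 days before fixation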;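 on nuclei count: percent of the per-plate median nuclei count of sample wells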). The note with it: exon1htt(103Q)mCFP cell line, aggregate imaging, at 2 µM; inhibition of aggregation: stronger effect = higher value; nuclei count: measured here: cell count, toxicity.
Assay [3] can be described thus: inhibitors of E-selectin induction by TNFa, primary screen, imaging, HUVEC, immunofluorescence, MLSMR starter and 10KST1 sets (AID 487;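 active means visually confirmed hit in the image check and inhibition above 20%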;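 on inhibition: signal is fraction of cell area covered by stained E-selectin grains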;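 on nuclei count: 100% = median nuclei count of all wells on the same plate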). To be noted: HUVEC TNFalpha-induced E-selectin immunofluorescence imaging, at 2 µM; inhibition: stronger effect = higher value; nuclei count: measured here: cell number, toxicity.
In assay [4] the target is Voltage-gated potassium channel subunit beta-2 (Rattus norvegicus) (UniProt P62483). Description: KvBeta enzyme negative modulators, primary screen, biochemical, NADPH fluorescence (AID 622;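 active means fluorescence slope higher than the sample average by over 3 SD, cut at about -0.22 in these data, passing the limit was not always enough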;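 further: slope of raw intensity against log time taken from 70 to 1610 s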). To be noted: recombinant KvBeta, 4-cyanobenzaldehyde reduction, at 10 µM, stronger effect = higher value.
Chain of Voltage-gated potassium channel subunit beta-2 (Rattus norvegicus) (P62483 whole entry, looked up): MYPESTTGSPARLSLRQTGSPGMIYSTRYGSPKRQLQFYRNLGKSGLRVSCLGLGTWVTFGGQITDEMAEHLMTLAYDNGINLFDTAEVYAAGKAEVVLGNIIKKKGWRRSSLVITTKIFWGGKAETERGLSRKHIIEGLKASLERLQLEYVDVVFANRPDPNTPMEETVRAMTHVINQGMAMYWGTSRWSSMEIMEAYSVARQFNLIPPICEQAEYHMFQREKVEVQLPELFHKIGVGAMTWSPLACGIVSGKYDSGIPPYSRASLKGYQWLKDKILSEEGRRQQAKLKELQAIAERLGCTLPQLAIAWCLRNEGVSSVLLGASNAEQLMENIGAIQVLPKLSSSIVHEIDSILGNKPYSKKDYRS
Assay [5] has the same target. Description: KvBeta positive modulators, primary screen, biochemical, NADPH fluorescence (AID 623).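 Further: fluorescence intensity change per second fitted from 20 to 320 s.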 To be noted: Recombinant KvBeta, NADPH fluorescence decrease slope, 10 min; at 10 µM; stronger effect = lower value.
Assay [6] concerns the target Muscarinic acetylcholine receptor M4 (Homo sapiens) (UniProt P08173). Kind of assay: compounds altering M4/GIRK thallium flux, either direction, primary screen, M4 allosteric agonist project, cell-based, HEK293 M4/GIRK, BTC-AM (AID 625;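 active means fluorescence slope after compound addition differing from the mean of all tested samples at 99.7% confidence, mostly higher but some lower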;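 further: thallium influx through GIRK channels coupled to M4 in HEK293 cells with BTC-AM dye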). To be noted: at 10 µM, actives lie on both sides. In short, it runs like this:
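Material: HEK293 cells with M4 receptor and GIRK channels; Times: cells overnight at 37 °C, BTC-AM loading 1 h, reads 2 min total; Technique: kinetic BTC-AM fluorescence sampled at 1 Hz, 10 s pre-addition baseline; Read-out basis: slope over 15–24 s of trace normalized to starting intensity; Controls: carbachol positive, DMSO negative.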

Assay [7] is described as follows: inhibitors of Sendai virus-induced IRF3 signaling, primary screen, TLR/RLR signaling modifier project, cell-based, Sendai virus stimulus, luciferase, 10K MLSCN set (AID 602276;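 active means inhibition at or above 50% at 10 µM; inactive means inhibition below 50%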;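 further: firefly luciferase from ISG56 promoter only with Renilla not read in this screen; 0% = Sendai virus plus DMSO and 100% = medium plus DMSO without virus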). The note with it: HEK293 RL24 IRF3 luciferase reporter, at 10 µM, stronger effect = higher value.
The nature of assay [8]: inhibitors of poly I:C-induced TLR3 signaling, primary screen, cell-based, poly I:C stimulus, luciferase, 10K MLSCN set (AID 602277;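 active means inhibition of the reporter signal at or above 50%; inactive means inhibition below 50%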). To be noted: HEK293-TLR3 RL24 IRF3 luciferase reporter, at 10 µM, stronger effect = higher value.

Chain of Muscarinic acetylcholine receptor M4 (Homo sapiens) (P08173 whole entry, looked up): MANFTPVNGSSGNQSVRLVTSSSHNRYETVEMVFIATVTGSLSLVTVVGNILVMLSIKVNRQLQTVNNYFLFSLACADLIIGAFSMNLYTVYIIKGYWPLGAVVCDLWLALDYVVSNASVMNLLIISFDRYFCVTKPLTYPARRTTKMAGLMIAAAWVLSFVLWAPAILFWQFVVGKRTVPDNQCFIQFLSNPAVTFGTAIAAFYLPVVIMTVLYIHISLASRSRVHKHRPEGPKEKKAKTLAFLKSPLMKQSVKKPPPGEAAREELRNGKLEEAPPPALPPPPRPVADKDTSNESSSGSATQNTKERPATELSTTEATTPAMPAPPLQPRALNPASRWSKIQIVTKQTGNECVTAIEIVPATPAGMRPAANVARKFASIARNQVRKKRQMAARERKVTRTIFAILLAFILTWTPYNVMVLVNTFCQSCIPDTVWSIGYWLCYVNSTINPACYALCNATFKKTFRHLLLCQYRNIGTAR

With `CCOC(=O)CSc1nnc(CNC(=O)c2ccc(OC)c(OC)c2)n1C`, the cell count in assay [1] worked out at 375. The inhibition in assay [1] is -8.2% (inactive); in assay [3] it was -73% (inactive); in assay [7], 4.54% (inactive); in assay [8] it was 21.4% (inactive). For the same compound, the inhibition of aggregation in assay [2] was -1.1% (inactive). The nuclei count amounted to 82% in assay [2] and 128% in assay [3]. In addition, the fluorescence slope in assay [4] was -0.578 (inactive); in assay [6], 0.00863 (inactive). In assay [5], the NADPH fluorescence slope is -2.7e-05 (inactive).
As to `Cc1ccc(NS(=O)(=O)c2cn(C)cn2)cc1`, the cell count in assay [1] stood at 491. In addition, the inhibition in assay [1] is -0.5% (inactive); in assay [3] it was 3.6% (inactive); in assay [7], 15.2% (inactive); in assay [8] it was 17.6% (inactive). Further, in assay [2], the inhibition of aggregation is 7.8% (inactive). Besides, the values for the nuclei count in assay [2] and in assay [3] were 89.1% and 107%, respectively. Also, the values for the fluorescence slope in assay [4] and in assay [6] were -0.44 (inactive) and 0.00531 (inactive), respectively. Also, the NADPH fluorescence slope in assay [5] is -0.000336 (inactive).
On to `O=C(O)C1CC(=O)N(c2ccc(Br)cc2)C1` (centres undefined), for which the cell count in assay [1] came to 375. The inhibition in assay [1] was 0.4% (inactive); in assay [3], -49.6% (inactive); in assay [7], 2.88% (inactive); in assay [8] it was 10% (inactive). Moreover, the inhibition of aggregation in assay [2] is -10.6% (inactive). The nuclei count in assay [2] was 107%; in assay [3], 117%. The fluorescence slope in assay [4] was -0.506 (inactive); in assay [6] it was 0.00384 (inactive). Further, the NADPH fluorescence slope in assay [5] was -0.000215 (inactive).
Turning to `CCCn1c(N2CCN(CC(=O)NCc3cccs3)CC2)nc2ccccc21`, the cell count in assay [1] turned out to be 451. Also, the inhibition in assay [1] is -6.7% (inactive); in assay [3], -81.5% (inactive); in assay [7] it was 21.5% (inactive); in assay [8], 28.5% (inactive). In assay [2], the inhibition of aggregation was 5.2% (inactive). The nuclei count in assay [2] turned out to be 110%; in assay [3], 228%. The fluorescence slope was -0.437 (inactive) in assay [4] and 0.00415 (inactive) in assay [6]. Also, the NADPH fluorescence slope in assay [5] was -3.1e-05 (inactive).
On to `COc1ccc(N(CC(=O)N2c3ccccc3CC2C)S(=O)(=O)c2c(C)noc2C)cc1` (centres undefined), for which the cell count in assay [1] was 539. Also, the inhibition in assay [1] is -5.8% (inactive); in assay [3] it was -62.5% (inactive); in assay [7] it was 14.5% (inactive); in assay [8] it was 30.9% (inactive). For the same compound, the inhibition of aggregation in assay [2] is -18.3% (inactive). Further, the results for the nuclei count in assay [2] and in assay [3] were 118% and 116%, respectively. Further, the fluorescence slope was -0.395 (inactive) in assay [4] and 0.00594 (inactive) in assay [6]. In assay [5], the NADPH fluorescence slope is 9.4e-05 (inactive).
Take `CCc1ncc(C(O)c2cccc(OC)c2OC)n1C` (centres undefined): the cell count in assay [1] was 335. Also, the inhibition in assay [1] was 2.8% (inactive); in assay [3], 17.7% (inactive); in assay [7], 23.2% (inactive); in assay [8], 24% (inactive). Moreover, in assay [2], the inhibition of aggregation is 7.4% (inactive). Moreover, the nuclei count worked out at 96.1% in assay [2] and 126% in assay [3]. The results for the fluorescence slope in assay [4] and in assay [6] were -0.451 (inactive) and 0.00484 (inactive), respectively. For the same compound, the NADPH fluorescence slope in assay [5] is -2.7e-05 (inactive).
Take `COC(=O)c1nn(-c2ccc(-c3ccccc3)cc2)cc1O`: the cell count in assay [1] came out at 281. For the same compound, the inhibition in assay [1] is 6% (inactive); in assay [3], 9.1% (inactive); in assay [7], 6.22% (inactive); in assay [8], 7.64% (inactive). The inhibition of aggregation in assay [2] is 14.9% (inactive). Besides, the nuclei count came to 99.2% in assay [2] and 111% in assay [3]. Also, the figures for the fluorescence slope in assay [4] and in assay [6] were -0.493 (inactive) and 0.00465 (inactive), respectively. Moreover, the NADPH fluorescence slope in assay [5] was -1.1e-05 (inactive).
Consider `O=C(CCN1CCOCC1)Nc1ccc2c(c1)CCC2`, for which, in assay [1], the cell count is 228. Also, the inhibition in assay [1] was 5.7% (inactive); in assay [3] it was -83.8% (inactive); in assay [7], 4.13% (inactive); in assay [8] it was -9.22% (inactive). For the same compound, the inhibition of aggregation in assay [2] was 17.3% (inactive). Besides, the nuclei count in assay [2] was found to be 74.9%; in assay [3], 140%. In addition, the fluorescence slope in assay [4] was -0.442 (inactive); in assay [6], 0.00437 (inactive). In addition, the NADPH fluorescence slope in assay [5] was -5.3e-05 (inactive).
For the compound `CCOc1ccc(-n2cc(C(=O)Nc3cccc(C)n3)c3cc(OC)c(OC)cc3c2=O)cc1`, in assay [1], the cell count is 395. Moreover, the inhibition in assay [1] is 5.1% (inactive); in assay [3], -8% (inactive); in assay [7] it was 13.3% (inactive); in assay [8], 25.9% (inactive). In addition, the inhibition of aggregation in assay [2] is 20.8% (inactive). Besides, the nuclei count in assay [2] worked out at 82.4%; in assay [3] it was 94%. Besides, the fluorescence slope in assay [4] was -0.414 (inactive); in assay [6] it was 0.0107 (inactive). The NADPH fluorescence slope in assay [5] was -0.000102 (inactive).
For the compound `Cc1cc2c(c(=O)n1CCN(C)C)C(c1ccncc1)C(C#N)=C(N)O2` (centres undefined), the cell count in assay [1] amounted to 552. Also, the inhibition was 7.7% (inactive) in assay [1], -74% (inactive) in assay [3], 5.86% (inactive) in assay [7] and 8.13% (inactive) in assay [8]. Besides, in assay [2], the inhibition of aggregation is 5% (inactive). The values for the nuclei count in assay [2] and in assay [3] were 102% and 155%, respectively. Besides, the fluorescence slope in assay [4] is -0.484 (inactive); in assay [6], 0.00498 (inactive). In addition, the NADPH fluorescence slope in assay [5] was -1.3e-05 (inactive).
For the compound `CS(=O)(=O)Nc1ccc(S(=O)(=O)Nc2nccs2)cc1`, the cell count in assay [1] worked out at 418. The inhibition in assay [1] was 5.4% (inactive); in assay [3], -42.5% (inactive); in assay [7], 9.08% (inactive); in assay [8], 14.5% (inactive). Further, in assay [2], the inhibition of aggregation was -6.9% (inactive). Further, the nuclei count in assay [2] came to 112%; in assay [3] it was 87.9%. The values for the fluorescence slope in assay [4] and in assay [6] were -0.399 (inactive) and 0.00758 (inactive), respectively. Besides, in assay [5], the NADPH fluorescence slope is 7.8e-05 (inactive).
`Cc1ccc(C)c(-n2c(Cc3cc(=O)[nH]c(=O)[nH]3)nnc2SCC(=O)NCc2ccco2)c1`: in assay [1], the cell count was determined as 254. The inhibition in assay [1] was -4.3% (inactive); in assay [3], 65.5% (active); in assay [7], -2% (inactive); in assay [8] it was 5.02% (inactive). Moreover, the inhibition of aggregation in assay [2] was -32.9% (inactive). Also, the results for the nuclei count in assay [2] and in assay [3] were 74.4% and 64%, respectively. Moreover, the fluorescence slope is -0.549 (inactive) in assay [4] and 0.00457 (inactive) in assay [6]. Besides, in assay [5], the NADPH fluorescence slope was -6.1e-05 (inactive).
With `C/C(CC(O)(/C=N/O)c1ccccc1)=N\O` (centres undefined), the cell count in assay [1] amounted to 343. Besides, the inhibition was 2.4% (inactive) in assay [1], -60.1% (inactive) in assay [3], 14.3% (inactive) in assay [7] and 15.7% (inactive) in assay [8]. Besides, the inhibition of aggregation in assay [2] is 4% (inactive). The values for the nuclei count in assay [2] and in assay [3] were 97% and 120%, respectively. Besides, the fluorescence slope in assay [4] is -0.569 (inactive); in assay [6] it was 0.00371 (inactive). For the same compound, the NADPH fluorescence slope in assay [5] was -5.8e-05 (inactive).
With `Cc1ccc2[nH]c(=O)c(CN(CCc3ccccc3)Cc3nnnn3CC3CCCO3)cc2c1` (centres undefined), the cell count in assay [1] turned out to be 676. The inhibition in assay [1] is -10.2% (inactive); in assay [3], 75.6% (active); in assay [7], -7.83% (inactive); in assay [8], -6.03% (inactive). In assay [2], the inhibition of aggregation is 0.9% (inactive). The nuclei count in assay [2] amounted to 105%; in assay [3], 112%. Also, the fluorescence slope in assay [4] was -0.498 (inactive); in assay [6], 0.00636 (inactive). The NADPH fluorescence slope in assay [5] is -7e-06 (inactive).
